Results published in ChEMBL document CHEMBL1129031, “Cyclic nitrone free radical traps: isolation, identification, and synthesis of 3,3-dimethyl-3,4-dihydroisoquinolin-4-ol N-oxide, a metabolite with reduced side effects” (J Med Chem, 1996).

Tests used:
Mus musculus [1] = experiment: (§1) The compound was tested for acute toxicity and activity is expressed as deaths/5 mice after iv (200 mg/kg) administration.; format: organism-based; settings: in vivo
Outline: (§2)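 Acute toxicity screen in mice given the compound intravenously at 200 mg/kg body weight, five mice per group. Read-out is the survival rate, reported as the number of deaths among the five animals.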

[2] = In vitro antioxidant activity was measured as IC50, inhibition concentration against neuronal peroxidation.; format: functional, Rattus norvegicus
Outline: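 Rat cerebellar granule cells (from 8-day pups, 8-10 days in vitro) in glucose-free Na⁺-free Locke's, pH 7.3. Nitrone was preincubated 30 min, then FeCl₂ added at 100 µM final for 45 min. TBARS measured in the medium, with no-iron background subtracted. IC50 is the concentration inhibiting 50% of iron-induced oxidation.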

[3] = Lipophilicity expressed as log K'w.; format: physicochemical; settings: reversed-phase HPLC
Mus musculus [4] = experiment: (§3) The compound was tested for acute toxicity and activity is expressed as deaths/5 mice after iv (400 mg/kg) administration.; format: organism-based; settings: in vivo
Outline: (§4)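 Acute toxicity screen in mice given the compound intravenously at 400 mg/kg body weight, five mice per group. Read-out is the survival rate, reported as the number of deaths among the five animals.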

[5] = Maintenance of cell viability by the compound was tested in vitro against cerebellar granule cell cultures from 8-day-old-rats; format: functional; settings: Rattus norvegicus
Outline: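 Cerebellar granule cultures from 8-day-old rats were used at 8-10 days in vitro. Cells got nitrone for 30 min, then 100 µM FeCl₂ for 45 min in Na⁺-free Locke's. MEM plus MTT was added for 4 h and the cells lysed in acidic 2-propanol. Read at A570-630, with cell death given relative to no-iron cells. Two separate experiments about 6 months apart.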

[6] = In vitro antioxidant activity was measured as IC50, Inhibition concentration against Liposomal peroxidation.; format: functional, Glycine max
Outline: (§5)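 Liposomes were made from soybean phosphatidylcholine. Oxidation was initiated and quantitated by the previously described method. Activity is expressed as IC50, the concentration inhibiting lipid peroxidation by 50%.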

Rattus norvegicus [7] = experiment: Compound was tested for rat brain permeability at 200 mg/kg i.p. after 30 min; format: ADME, organism-based; design: dose 200 mg/kg, route intraperitoneal; settings: in vivo, ip, 0.5 h
Outline: (§6)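 Rats given a single ip dose of 200 mg/kg and killed at 30 or 60 min after dosing. Brains were removed, homogenized and extracted with CHCl₃/MeOH. Brain level is reported as µg/g wet weight.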

Rattus norvegicus [8] = experiment: Compound was tested for rat brain permeability at 200 mg/kg i.p. after 60 min; format: ADME, organism-based; design: dose 200 mg/kg, route intraperitoneal; settings: in vivo, ip, 1 h; outline: as §6
Mus musculus [9] = experiment: as §3; format: functional; outline: as §4
[10] = Compound was tested for brain permeability at 200 mg/kg i.p. after 60 min; format: ADME, organism-based; design: dose 200 mg/kg, route intraperitoneal; settings: in vivo, ip, 1 h; outline: as §6
Mus musculus [11] = experiment: as §1; format: functional; outline: as §2
[12] = Compound was tested for brain permeability at 200 mg/kg i.p. after 30 min; format: ADME, organism-based; design: dose 200 mg/kg, route intraperitoneal; settings: in vivo, ip, 0.5 h; outline: as §6
[13] = In vitro antioxidant activity was measured as IC50, Inhibitory concentration against Liposomal peroxidation.; format: functional, Glycine max; outline: as §5

Structure (SMILES) | Toxicity (Mus musculus [1]) | IC50 [2] [µM] | Log k'w [3] | Toxicity (Mus musculus [4]) | IC50 [5] [µM] | IC50 [6] [µM] | Brain level (Rattus norvegicus [7]) [µg/g] | Brain level (Rattus norvegicus [8]) [µg/g] | Toxicity (Mus musculus [9]) | Brain level [10] [µg/g] | Toxicity (Mus musculus [11]) | Brain level [12] [µg/g] | IC50 [13] [mM]
O=C1c2ccccc2C=[N+]([O-])C12CCCCC2 | 0 | 37 | 2.6 | 5 | 39 | 27 | – | – | – | – | – | – | –
CC1(C)C(=O)c2ccccc2C=[N+]1[O-] | 0 | 830 | 1.65 | 1 | 882 | 940 | 103 | 67 | – | – | – | – | –
[O-][N+]1=Cc2ccccc2C(O)C12CCCC2 (centres undefined) | 0 | 771 | 1.67 | 0 | 817 | 1040 | – | – | – | – | – | – | –
CC1(C)C(O)c2ccccc2C=[N+]1[O-] (centres undefined) | – | 1900 | 0.91 | – | 1500 | 5500 | – | – | 0 | 127 | 0 | 142 | –
O=C1c2ccccc2C=[N+]([O-])C12CCCC2 | 0 | 102 | 2.05 | 4 | – | 157 | – | – | – | – | – | – | –
CC(=O)OC1c2ccccc2C=[N+]([O-])C1(C)C (centres undefined) | 0 | 839 | 1.95 | 0 | 660 | 2090 | – | – | – | – | – | – | –
CC1(C)Cc2ccccc2C=[N+]1[O-] | – | 307 | 1.9 | – | – | 1670 | – | – | 5 | 77 | 0 | 109 | –
[O-][N+]1=Cc2ccccc2C(O)C12CCCCC2 (centres undefined) | 0 | 520 | 2.1 | 0 | 588 | 539 | – | – | – | – | – | – | –
CC(C)(C)/[N+]([O-])=C/c1ccccc1 | – | 2580 | – | – | 2600 | – | 51 | 38 | 4 | – | 1 | – | 14.3
